Source: ChEMBL document CHEMBL4342526, “Exploration of the Structural Space in 4(3H)-Quinazolinone Antibacterials” (J Med Chem, 2020)
In brackets after ≈: the same amount, converted by molar mass.

Columns and labels:
[1] = Selectivity index, ratio of IC50 for human HeLa cells to MIC for clindamycin/erythromycin/spectinomycin-resistant mec-positive Staphylococcus aureus NRS70; format: toxicity
Procedure, shortened: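 HeLa cytotoxicity by XTT assay in triplicate, IC50 by nonlinear regression; ratio IC50 over broth microdilution MIC against NRS70.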

[2] = system: Staphylococcus aureus; test: Antibacterial activity against Staphylococcus aureus ATCC 29213 measured after 16 to 20 hrs in presence of bovine serum albumin by microdilution method; format: functional
Procedure, shortened: (§1)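 S. aureus ATCC29213 MIC was run by CLSI microdilution in cation-adjusted Mueller–Hinton broth plus 2% NaCl, with and without 0.5% bovine serum albumin. Compounds were two-fold serially diluted in triplicate, inoculum was 5 × 10^5 CFU/mL, and plates were incubated at 37 °C for 16–20 h. The endpoint was the lowest concentration with no visible growth.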

[3] = system: Staphylococcus aureus; test: Antibacterial activity against multi-drug resistant mecA-positive Staphylococcus aureus NRS119 measured after 16 to 20 hrs by microdilution method; format: functional
Procedure, shortened: (§2)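 CLSI broth microdilution; two-fold serial compound dilutions in triplicate in cation-adjusted Mueller–Hinton broth with 2% NaCl, inoculum 5 × 10^5 CFU/mL; 37 °C for 16–20 h; MIC = lowest concentration with no visible growth.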

[4] = system: Staphylococcus aureus; test: Antibacterial activity against Staphylococcus aureus ATCC 29213 measured after 16 to 20 hrs by microdilution method; format: functional
Procedure, shortened: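 CLSI broth microdilution: two-fold serial dilutions in triplicate in cation-adjusted Mueller–Hinton broth with 2% NaCl, inoculum 5 × 10^5 CFU/mL, incubated at 37 °C for 16–20 h. MIC is the lowest concentration preventing visible growth.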

[5] = system: Staphylococcus aureus; test: Antibacterial activity against multi-drug resistant mecA-positive Staphylococcus aureus ATCC 27660 measured after 16 to 20 hrs by microdilution method; format: functional; procedure, shortened: as §2
[6] = system: HeLa; test: Cytotoxicity against human HeLa cells assessed as reduction in cell viability measured after 16 hrs by XTT assay; format: cell-based
Procedure, shortened: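 HeLa cells (ATCC CCL-2), run in triplicate. Viability was read by XTT, and IC50 was obtained by nonlinear regression.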

[7] = system: Staphylococcus aureus; test: Antibacterial activity against multi-drug resistant mec-positive Staphylococcus aureus USA300 measured after 16 to 20 hrs by microdilution method; format: functional; procedure, shortened: as §2
[8] = Protein binding in human plasma at 10 uM measured after 6 hrs UV-UPLC based rapid equilibrium dialysis method; format: ADME, cell-free
Procedure, shortened: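 Rapid equilibrium dialysis: human plasma was cleared by centrifugation and spiked from a 1 mM DMSO stock to a final 10 μM, against 0.1 M PBS pH 7.4. Dialysis ran 6 h at 37 °C with orbital shaking. Buffer (free) and plasma (total) aliquots were mixed with internal standard in acetonitrile and measured by UPLC-UV at 285 nm. B% = (Cp−Cf)/Cp×100.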

[9] = system: Staphylococcus aureus; test: Antibacterial activity against clindamycin/erythromycin/spectinomycin-resistant mec-positive Staphylococcus aureus NRS70 measured after 16 to 20 hrs by microdilution method; format: functional; procedure, shortened: as §2
[10] = Solubility of the compound in water; format: physicochemical; details: buffer
[11] = system: Staphylococcus aureus; test: Selectivity ratio of MIC for Staphylococcus aureus ATCC 29213 in presence of bovine serum albumin to MIC for Staphylococcus aureus ATCC 29213 in absence of bovine serum albumin; format: functional; procedure, shortened: as §1

SMILES | selectivity ratio [1] | MIC [2] | MIC [3] | MIC [4] | MIC [5] | IC50 [6] | MIC [7] | PPB [8] | MIC [9] | solubility [10] | selectivity ratio [11]
C#Cc1ccc(/C=C/c2nc3ccccc3c(=O)n2-c2cccc(C(=O)O)c2)cc1 | > 256 | 0.25 mg/L | 0.125 mg/L (≈ 0.319 µM) | 0.03 mg/L (≈ 0.0764 µM) | 0.125 mg/L (≈ 0.319 µM) | > 128 mg/L | 0.03 mg/L (≈ 0.0764 µM) |  |  |  | 
CS(=O)(=O)Nc1cccc(-n2c(NCc3ccc(C#N)cc3)nc3ccccc3c2=O)c1 | 248 | 1 mg/L | 0.25 mg/L (≈ 0.561 µM) | 0.125 mg/L (≈ 0.281 µM) | 0.125 mg/L (≈ 0.281 µM) | 62 mg/L (≈ 139 µM) | 0.25 mg/L (≈ 0.561 µM) | > 99.9% | 0.25 mg/L (≈ 0.561 µM) |  | 
CC(=O)NS(=O)(=O)c1cccc(-n2c(/C=C/c3ccc(C#N)cc3)nc3ccccc3c2=O)c1 | 50 |  | 2 mg/L (≈ 4.25 µM) | 4 mg/L (≈ 8.5 µM) |  | 200 mg/L (≈ 425 µM) |  | 99.2% |  |  | 
N#Cc1ccc(/C=C/c2nc3ccccc3c(=O)n2-c2cccc(C(N)=O)c2)cc1 | > 64 | 16 mg/L | 32 mg/L (≈ 81.5 µM) | 2 mg/L (≈ 5.1 µM) |  | > 128 mg/L | 1 mg/L (≈ 2.55 µM) | 97.1% |  | Insoluble | 
O=C(O)c1cccc(-n2c(/C=C/c3cc(Cl)cs3)nc3ccccc3c2=O)c1 | 70 | 32 mg/L | 1 mg/L (≈ 2.45 µM) | 4 mg/L (≈ 9.78 µM) | 2 mg/L (≈ 4.89 µM) | 140 mg/L (≈ 342 µM) | 4 mg/L (≈ 9.78 µM) | > 99.9% | 2 mg/L (≈ 4.89 µM) |  | 
O=C(O)c1cccc(-n2c(/C=C/c3ccc(I)cc3)nc3ccccc3c2=O)c1 | 200 | 16 mg/L | 2 mg/L (≈ 4.05 µM) | 0.5 mg/L (≈ 1.01 µM) | 0.5 mg/L (≈ 1.01 µM) | 100 mg/L (≈ 202 µM) | 0.25 mg/L (≈ 0.506 µM) | > 99.9% | 0.5 mg/L (≈ 1.01 µM) |  | 
N#Cc1ccc(/C=C/c2nc3ccccc3c(=O)n2-c2cccc(CNC(=O)C(F)(F)F)c2)cc1 | 2 | 8 mg/L |  | 0.5 mg/L (≈ 1.05 µM) | 64 mg/L (≈ 135 µM) | 150 mg/L (≈ 316 µM) | 4 mg/L (≈ 8.43 µM) | > 99.9% | 64 mg/L (≈ 135 µM) |  | 
Cc1ccc(C(=O)O)cc1-n1c(/C=C/c2ccc(C#N)cc2)nc2ccccc2c1=O | 15 | 16 mg/L | 4 mg/L (≈ 9.82 µM) | 2 mg/L (≈ 4.91 µM) | 4 mg/L (≈ 9.82 µM) | 60 mg/L (≈ 147 µM) | 1 mg/L (≈ 2.45 µM) | > 99.9% | 4 mg/L (≈ 9.82 µM) |  | 
N#Cc1ccc(/C=C/c2nc3ccccc3c(=O)n2-c2ccccc2O)cc1 | 667 | 0.125 mg/L |  | 0.015 mg/L (≈ 0.0411 µM) | 0.25 mg/L (≈ 0.684 µM) | 40 mg/L (≈ 109 µM) | 0.03 mg/L (≈ 0.0821 µM) | 98.1% | 0.06 mg/L (≈ 0.164 µM) | Insoluble | 
N#Cc1ccc(/C=C/c2nc3ccccc3c(=O)n2-c2cccc(C(=O)O)c2)s1 | 28 | 32 mg/L | 4 mg/L (≈ 10 µM) | 4 mg/L (≈ 10 µM) | 4 mg/L (≈ 10 µM) | 110 mg/L (≈ 275 µM) | 4 mg/L (≈ 10 µM) | 99.2% | 4 mg/L (≈ 10 µM) |  | 
N#Cc1ccc(/C=C/c2nc3ccccc3c(=O)n2-c2cc(C(=O)O)ccc2Cl)cc1 | > 64 | 16 mg/L | 2 mg/L (≈ 4.67 µM) | 2 mg/L (≈ 4.67 µM) | 2 mg/L (≈ 4.67 µM) | > 128 mg/L | 1 mg/L (≈ 2.34 µM) | > 99.9% | 2 mg/L (≈ 4.67 µM) |  | 
O=C(O)c1cccc(-n2c(/C=C/c3ccc(Cl)cc3)nc3ccccc3c2=O)c1 | 200 | 1 mg/L | 0.125 mg/L (≈ 0.31 µM) | 0.25 mg/L (≈ 0.621 µM) | 0.25 mg/L (≈ 0.621 µM) | 50 mg/L (≈ 124 µM) | 0.125 mg/L (≈ 0.31 µM) | > 99.9% | 0.25 mg/L (≈ 0.621 µM) |  | <=4
O=C(O)c1cccc(-n2c(CCc3ccc(F)cc3)nc3ccccc3c2=O)c1 | 40 | 8 mg/L | 4 mg/L (≈ 10.3 µM) | 2 mg/L (≈ 5.15 µM) | 4 mg/L (≈ 10.3 µM) | 79 mg/L (≈ 203 µM) | 1 mg/L (≈ 2.57 µM) | > 99.9% |  |  | <=4
O=C(O)c1cccc(-n2c(/C=C/c3ccc(Cl)s3)nc3ccccc3c2=O)c1 | 360 | 4 mg/L |  | 0.5 mg/L (≈ 1.22 µM) | 0.5 mg/L (≈ 1.22 µM) | 180 mg/L (≈ 440 µM) | 1 mg/L (≈ 2.45 µM) | 99.3% | 0.5 mg/L (≈ 1.22 µM) |  | 
N#Cc1ccc(CSc2nc3ccccc3c(=O)n2-c2cccc(C(=O)O)c2)cc1 | 39 | 8 mg/L |  | 2 mg/L (≈ 4.84 µM) |  | 78 mg/L (≈ 189 µM) |  | > 99.9% |  |  | <=4
O=C(O)c1cccc(-n2c(SCc3ccccc3)nc3ccccc3c2=O)c1 | > 128 | 4 mg/L | 1 mg/L (≈ 2.57 µM) | 0.25 mg/L (≈ 0.644 µM) |  | > 64 mg/L | 1 mg/L (≈ 2.57 µM) | > 99.9% | 0.5 mg/L (≈ 1.29 µM) |  | 
N#Cc1ccc(/C=C/c2nc3ccccc3c(=O)n2-c2cccc(NC(=O)C(F)(F)F)c2)cc1 | > 2130 | 32 mg/L | 1 mg/L (≈ 2.17 µM) | 2 mg/L (≈ 4.34 µM) | 0.06 mg/L (≈ 0.13 µM) | > 128 mg/L | 0.06 mg/L (≈ 0.13 µM) | > 99.9% | 0.06 mg/L (≈ 0.13 µM) |  | 
O=C(O)c1cccc(-n2c(/C=C/c3ccc(Br)s3)nc3ccccc3c2=O)c1 | 380 | 2 mg/L | 4 mg/L (≈ 8.82 µM) | 0.25 mg/L (≈ 0.551 µM) | 0.5 mg/L (≈ 1.1 µM) | 190 mg/L (≈ 419 µM) | 0.5 mg/L (≈ 1.1 µM) | > 99.9% | 0.5 mg/L (≈ 1.1 µM) |  | 
